M1 antag – antagonists of rat M1 muscarinic receptor; CHO-M1 cells, Fluo-4 calcium, ACh EC80 antagonist mode; hits give low values; B-score at 10 µM; actives 3.4% (n = 64,000); AID 628, 2007;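 active means calcium fluorescence response, raw or row-and-column corrected B-score, differing from the plate sample mean either way at a set confidence level, mostly lower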
Target sequence (P08482 whole entry, looked up): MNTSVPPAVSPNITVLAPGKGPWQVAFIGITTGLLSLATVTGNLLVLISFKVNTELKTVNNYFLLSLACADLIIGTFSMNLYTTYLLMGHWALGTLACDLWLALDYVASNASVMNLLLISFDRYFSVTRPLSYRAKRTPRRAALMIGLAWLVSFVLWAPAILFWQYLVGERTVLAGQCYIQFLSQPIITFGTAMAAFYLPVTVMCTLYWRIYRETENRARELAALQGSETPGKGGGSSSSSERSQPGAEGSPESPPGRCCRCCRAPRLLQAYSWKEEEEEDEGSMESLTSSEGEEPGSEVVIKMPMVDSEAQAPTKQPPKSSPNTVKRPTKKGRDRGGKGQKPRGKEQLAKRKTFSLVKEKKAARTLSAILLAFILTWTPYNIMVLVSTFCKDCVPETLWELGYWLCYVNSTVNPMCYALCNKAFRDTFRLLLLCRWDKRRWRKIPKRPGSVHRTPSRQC
D1 allo mod – D1 CRE-luciferase signal change, two-sided – cell-based, HEK293 D1, dopamine EC30, D1 allosteric modulator project, primary screen | dopamine EC30 potentiation; actives deviate in either direction | B-score at 10 µM | actives 5.9% (n = 58,000);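 active means luminescence count or its row- and column-corrected plate score outside the 99.7% band of the plate's sample wells, on either side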
SF1 activator – activators of human SF-1, primary screen, cell-based, CHO-K1, Gal4-SF-1 LBD, luciferase luminescence. Steroidogenic factor 1 (Homo sapiens), Q13285. CHO-K1 Gal4-SF-1 LBD luciferase reporter; % increase over DMSO SF-1-specific signal. activation, % at 10 µM. actives 1.9% (n = 65,000). AID 522, 2006;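 active means activation above the mean activation of all tested compounds plus 3 SD, cut at about 50% in these data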
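Material: CHO-K1 cells with Gal4–hSF-1 LBD chimera plus Gal4-driven luciferase / Input: 4,000 CHO-K1 cells per well / Incubation: compound exposure 20 h at 37 °C / Signal: luminescence read 15 min after SteadyLite luciferase reagent, after room-temperature equilibration / Read-out: percent activation versus DMSO / Benchmarks: DMSO negative control and −SF1 background wells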
RORA act – activators of orphan receptor RORA, primary screen, cell-based, luminescence; Nuclear receptor ROR-alpha (Homo sapiens), P35398; CHO-K1 Gal4-RORA LBD luciferase reporter; percent increase over mock-subtracted basal signal; activation, % at 10 µM; actives 1.5% (n = 65,000);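 active means activation above the mean of all tested compounds plus 3 SD, cut at about 49% in these data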;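 further: 0% = DMSO-treated RORA cells and 100% = added signal equal to DMSO minus mock-transfected cells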
M1 ag – M1 muscarinic receptor agonists, primary screen, CHO-M1 cells, Fluo-4 calcium, agonist mode; Fluo-4 calcium fluorescence; hits give high values; B-score at 10 µM; Muscarinic acetylcholine receptor M1; actives 3% (n = 64,000); AID 626, 2007;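 active means fluorescence rise, raw or as B-score row- and column-corrected plate score, outside the 99.7% band of its plate's samples, either direction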
Htt clearance – clearance of mutant huntingtin inclusions, primary screen, imaging, HeLa Exon1htt(103Q)mCFP, confocal imaging. inhibition, % at 1.5 µM. actives 0.42% (n = 47,000). AID 853, 2007. aggregate imaging; zero = plate's median compound well;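 active means inhibition of aggregate fluorescence above about 70%, also judged a hit by eye on the cell image, limit read from the data, passing the limit was not always enough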;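 further: cells exposed to compound for three days before fixation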
The depositor's hits bear a star; i = inactive; x = no result given. Sampled rows, rich in hits. Any-hit rate of the full collection: about 11%.

SMILES	M1 antag	D1 allo mod	SF1 activator	RORA act	M1 ag	Htt clearance
CC1(C)CC(NC(=O)C23CCC(C)(/C(=N/O)C2)C3(C)C)CC(C)(C)N1 (configuration not stated)	-0.37	x	-6	25	-0.7	x
Fc1ccc(C2=Nn3c(nnc3-c3n[nH]c4c3CCC4)SC2)cc1	0.24	-3*	-18	-10	-0.12	-2
CC(=O)N1CN(Cc2ccccn2)Cc2c1sc1c2CCCC1	0.23	-1.1	1	-2	-0.9	83*
COC(=O)c1ccc(Cn2nc(C)c(Br)c2C)cc1	-0.63	-2.7*	-4	-13	-0.8	x
CN1CCN(c2ccc(NC(=O)c3ccc4c(c3)OCO4)cc2)CC1	-1.1	-5.1*	61*	27	-1.5	x
CSc1ccc(/C=N/n2nnnc2N)cc1	x	-0.45	25	51*	x	x
OC1(c2cccc(C(F)(F)F)c2)CCN(c2ccc(-c3ccccc3)nn2)CC1	-0.023	-0.47	38	66*	-0.11	-103
O=C(c1cccc(COc2ccc(Cl)cc2Cl)c1)N1CCN(c2ccccn2)CC1	0	-2.7	76*	29	0.37	x
Cc1cc2oc(C(=O)N(Cc3ccccc3)C3CCS(=O)(=O)C3)cc(=O)c2cc1Cl (configuration not stated)	x	x	x	x	x	-17
Cc1ccc(N(CC(=O)Nc2cccc(C)c2)S(=O)(=O)c2cccc3nonc23)cc1	0.47	2.3	8	-15	-0.8	29
CCN(CC)c1ccc(NC(=O)c2ccc(Br)o2)cc1	x	-3.5	39	102*	x	x
O=C1CC(c2ccco2)CC(O)=C1C=NCCN1CCNCC1 (configuration not stated)	-0.7	0.14	-18	-4	-0.93	15
CCOC(=O)C(NC(C)=O)(Nc1ccc(S(=O)(=O)Nc2onc(C)c2C)cc1)C(F)(F)F (configuration not stated)	0.53	-6.9*	2	-6	-0.61	41
CC1=CC(C#N)(C#N)C(C#N)(C#N)C(c2ccccc2)N1 (configuration not stated)	-0.28	0.11	-9	-1	25*	x
O=C(COc1ccc(F)cc1)Nc1nccs1	-0.011	-2.2	42	102*	-0.19	19
Cc1ccc(-n2c(C)cc(C(=O)CSc3nncs3)c2C)cc1	-2	x	-9	29	1.5	x
COc1ccc(CN2CCCC(C(=O)N(C)Cc3ccccc3)C2)cc1OC (configuration not stated)	-0.53	-0.21	1	9	-0.011	22
COCCN1C(=O)c2ccccc2C(C(=O)N2CCN(c3ccccn3)CC2)C1c1ccc(F)cc1 (configuration not stated)	-0.17	-1.7	3	-25	0.84	13
CCCOc1ccc(/C=c2\sc3nc(-c4ccco4)nn3c2=O)cc1OCC	0.15	0.97	-2	-6	25*	x
COc1ccc(OC)c2sc(NC(=O)c3ccc(Br)s3)nc12	0.057	-1.2	53*	-6	0.29	x
Cn1c(=O)c2c(nc(CN3CCOCC3)n2CCCO)n(C)c1=O	0	x	-4	14	-0.23	x
CC(=O)c1c(C)[nH]c(C(=O)NCCc2ccccc2)c1C	-0.51	-3.5*	43	34	0.79	x
CCOC(=O)c1cc(NC(=O)c2c(C)noc2C)cc(C(=O)OCC)c1	-0.16	1.6	-15	-19	-0.2	0
Cc1cccc(NC(=O)Nc2cccc(C#N)c2)n1	0.0088	2.1	2	8	-0.11	x
COc1ccccc1-c1cc2nc(C)c(CCC(=O)NC(C)CCc3ccco3)c(C)n2n1 (configuration not stated)	x	x	x	x	x	22
COc1cc(-c2nnc(CSc3nnc4nc(C)cc(C)n34)o2)cc(OC)c1OC	1	-0.62	-15	26	-0.22	x
CCOC(=O)N1CCN(C(=O)c2ccc(Cn3c(=S)[nH]c4cc5c(cc4c3=O)OCO5)cc2)CC1	-0.14	-4.1*	-1	-4	1.4	1
Cc1cc(C)c(C)c(S(=O)(=O)NCc2ccc(C(=O)N3CCCCC3)cc2)c1C	x	x	x	x	x	17
